697 NFkB inh – inhibitors of PMA/ionomycin-induced NF-kB reporter, 697 cells, primary screen, B-cell NF-kB inhibitor project, cell-based, luminescence, uHTS; 697 B-cell NF-kB luciferase reporter, 16 h; 0.33% of 330,000 active; inhibition, % at 4 µM; in the data active = inhibition above about 35%
HSF1 activator – HSF-1 activators, primary screen, NIH3T3-HGL cells, MG132 stress, luminescence, single point. NIH3T3-HGL HSF-1 luciferase reporter, 8 h; 100% = twice DMSO control signal. activation, % at 9 µM. 1.7% of 300,000 active;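 active = mean replicate activation of at least 50% with a set share of replicates each reaching 50%; inconclusive = only one of those two conditions met; inactive = mean below 50% and too few replicates reaching it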;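 note: 0% = median of the neutral control wells and 100% = twice that signal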
HSF1 inhib – HSF1 inhibitors in luciferase reporter cells, primary screen, cell-based, NIH3T3, luminescence; activity change, negative = inhibition, % at 7.5 µM (by protocol); 0.77% of 300,000 active; NIH3T3-HGL HSE-luciferase, MG132-induced, luminescence 8 h; stronger effect = lower value;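 active = more than half of replicate wells show activity change below -50%, luminescence cut by over half; inconclusive = some wells, but at most half, below -50%; inactive = no replicate well below -50%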;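 note: luciferase reports HSF-1 transcriptional activity via heat shock element; 0% = median of DMSO wells and -100% = zero luminescence signal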
Jurkat NFkB inh – inhibitors of induced NF-kB luciferase reporter, primary screen, TCR NF-kB activation inhibitor project, cell-based, luminescence, uHTS; Jurkat, PMA/ionomycin-induced NF-kB luciferase reporter; inhibition, % at 4 µM; 0.53% of 330,000 active; in the data active = inhibition above about 50%
GPR7 antagonist – GPR7 receptor antagonists, primary screen, cell-based, fluorescence, single concentration; Neuropeptides B/W receptor type 1 (Homo sapiens), P48145; GPR7-expressing cells, fluorescence antagonist assay; inhibition, % at 4.4 µM; 1.1% of 290,000 active; in the data active = inhibition above about 16%, passing the limit was not always enough;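 note: cells stimulated with the agonist NPW; 0% = agonist with vehicle and 100% = vehicle without agonist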
Target sequence (P48145 whole entry, looked up): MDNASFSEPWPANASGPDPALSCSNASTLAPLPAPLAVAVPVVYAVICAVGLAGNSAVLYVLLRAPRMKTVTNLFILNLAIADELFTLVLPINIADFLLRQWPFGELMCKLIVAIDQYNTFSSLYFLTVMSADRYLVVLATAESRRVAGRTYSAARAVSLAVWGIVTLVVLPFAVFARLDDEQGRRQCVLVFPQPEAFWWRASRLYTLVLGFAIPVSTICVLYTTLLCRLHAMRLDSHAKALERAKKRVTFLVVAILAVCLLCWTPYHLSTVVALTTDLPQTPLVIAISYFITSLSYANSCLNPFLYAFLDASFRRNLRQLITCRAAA
T cruzi repl – inhibitors of intracellular T. cruzi growth, primary screen, luminescence, NIH3T3 host cells; T. cruzi beta-gal in NIH3T3, 90 h; inhibition, % (no concentration beside the values); AID 1885, 2009; 1.4% of 300,000 active;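 active = mean inhibition across valid replicates above about 55%, limit read from the data; inconclusive = mean below that limit but half or more replicates reach it; inactive = mean below it, under half of replicates reach it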;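 note: signal also drops with host cell toxicity which is not excluded here; 0% = plate median of DMSO wells and 100% = zero luminescence signal; higher percent means less beta-gal luminescence so fewer parasites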
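Assay system: NIH/3T3 host cells with β-galactosidase reporter T. cruzi; input: 5,000 host fibroblasts per well; compound: single 50 nL compound addition per well in DMSO; timing: ≥90 h infection period, 3 h prior cell attachment; measured by: GalScreen β-gal luminescence, detergent lysis, 60 min; evaluation: percent inhibition of parasite-derived β-gal signal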
Numbers without * were called inactive. Most compounds without a hit are left out; they make up all but 4.8% or so of the library.

Results for Cc1cc(NC(=O)CCCS(=O)(=O)c2nc(-c3cccs3)cc(C(F)(F)F)n2)no1 ?
697 NFkB inh: -38.2; HSF1 activator: 204.7*; HSF1 inhib: 158.5; Jurkat NFkB inh: 3.2; GPR7 antagonist: 11.3; T cruzi repl: -20.0

What do the screens show for `c1ccc(Nc2ccc3c4c(cccc24)CC3)cc1`?
697 NFkB inh: -26.7; HSF1 activator: -11.8; HSF1 inhib: -7.7; Jurkat NFkB inh: -8.6; GPR7 antagonist: -11.3; T cruzi repl: 64.5*

How did CCCC12CN3CC(C)(CN(C1)C3c1ccc3c(c1)OCO3)C2=O (stereo not drawn) do in these assays?
697 NFkB inh: 20.2; HSF1 activator: 66.1*; HSF1 inhib: 31.4; Jurkat NFkB inh: 14.3; GPR7 antagonist: 6.1; T cruzi repl: -4.5

How did C/C(N)=C(/C#N)C(=O)CSc1nc2cc(Cl)ccc2s1 do in these assays?
697 NFkB inh: -51.8; HSF1 activator: 75.7*; HSF1 inhib: 36.7; Jurkat NFkB inh: -18.8; GPR7 antagonist: 3.1; T cruzi repl: -12.3

What do the screens show for `CCOc1ccccc1NC(=O)CSc1nnc(-c2cccnc2)o1`?
697 NFkB inh: -3.9; HSF1 activator: 8.1; HSF1 inhib: -0.6; Jurkat NFkB inh: -8.4; T cruzi repl: -2.2

How did O=C1N/C(=C/c2ccc(N3CCOCC3)o2)C(=O)N1c1cccc(Cl)c1 do in these assays?
697 NFkB inh: -16.8; HSF1 activator: 125.3*; HSF1 inhib: 95.3; Jurkat NFkB inh: -10.4; GPR7 antagonist: -15.6; T cruzi repl: 8.6

Results for CCOc1ccc(-n2c(=S)sc3c(=O)[nH]c(SCC(=O)NC(C)CC)nc32)cc1 (stereo not drawn) ?
697 NFkB inh: -6.0; HSF1 activator: 72.4*; HSF1 inhib: 42.2; Jurkat NFkB inh: -6.3; GPR7 antagonist: -0.3; T cruzi repl: 3.4

How did COc1ccc(-c2nc(NC(=O)c3cc(C(C)(C)C)nn3C)sc2C)cc1 do in these assays?
697 NFkB inh: 8.5; HSF1 activator: -11.3; HSF1 inhib: -8.7; Jurkat NFkB inh: 21.2; GPR7 antagonist: -12.3; T cruzi repl: 57.0*

How did CC(C)OC(=O)n1c(=S)oc2ccccc21 do in these assays?
697 NFkB inh: 19.7; HSF1 activator: 7.0; HSF1 inhib: 1.1; Jurkat NFkB inh: -1.2; GPR7 antagonist: 2.7; T cruzi repl: -4.6

Results for COc1ccc(CC(=O)Nc2ccccc2N2CCCC2)cc1 ?
697 NFkB inh: -8.1; HSF1 activator: 10.1; HSF1 inhib: -4.6; Jurkat NFkB inh: -12.4; GPR7 antagonist: -9.5; T cruzi repl: 8.4

Results for Cc1ccc2c(c1)N(CC(=O)O)C(=O)CO2 ?
697 NFkB inh: 7.4; HSF1 activator: -83.1; HSF1 inhib: -79.6*; Jurkat NFkB inh: -8.1; GPR7 antagonist: 6.1; T cruzi repl: -1.2

Results for CC(O/N=C\c1ccccc1O)C(=O)Nc1ccccc1C(=O)N1CCOCC1 (stereo not drawn) ?
697 NFkB inh: -1.8; HSF1 activator: -68.6; HSF1 inhib: -57.6*; Jurkat NFkB inh: 2.6; GPR7 antagonist: 1.1; T cruzi repl: -30.0

What do the screens show for `CN(C)c1ccc(C2Nc3cccc4cccc(c34)N2)cc1`?
697 NFkB inh: -115.6; HSF1 activator: -24.0; HSF1 inhib: -23.0; Jurkat NFkB inh: -15.3; GPR7 antagonist: 5.6; T cruzi repl: -13.4

How did COc1ccc(C2CC(c3ccccc3)=NN2C(=O)COC(=O)c2nc3nc(C)cc(C)n3n2)cc1 (stereo not drawn) do in these assays?
697 NFkB inh: 6.7; HSF1 activator: -7.9; HSF1 inhib: 5.2; Jurkat NFkB inh: -20.3; GPR7 antagonist: -5.7; T cruzi repl: 70.1*

How did CNc1ncc(C(=O)c2ccc(Br)cc2)s1 do in these assays?
697 NFkB inh: -83.2; HSF1 activator: 39.5; HSF1 inhib: 21.6; Jurkat NFkB inh: -88.3; GPR7 antagonist: -12.9; T cruzi repl: -12.7

How did Cc1ccc(-c2nnc(Nc3ccc(CC(N)=O)cc3)c3ccccc23)cc1S(N)(=O)=O do in these assays?
697 NFkB inh: 14.1; HSF1 activator: -0.1; HSF1 inhib: -1.1; Jurkat NFkB inh: -28.4; GPR7 antagonist: -4.7; T cruzi repl: 7.5

What do the screens show for `O=C(O)CC(Cc1ccccc1)c1ccc2c(c1)OCO2` (stereo not drawn)?
697 NFkB inh: 11.5; HSF1 activator: -5.8; HSF1 inhib: -0.8; Jurkat NFkB inh: 0.8; GPR7 antagonist: 6.2; T cruzi repl: -6.2

How did CC(C)CCn1c(=O)c2ccccc2n2c(CCC(=O)NCC3CCCO3)nnc12 (stereo not drawn) do in these assays?
697 NFkB inh: 10.8; HSF1 activator: 29.3; HSF1 inhib: 8.0; Jurkat NFkB inh: 6.6; GPR7 antagonist: -10.5; T cruzi repl: -2.2

What do the screens show for `CCOC(=O)c1sc(NC(C)=O)cc1C`?
697 NFkB inh: 4.5; HSF1 activator: 37.7; HSF1 inhib: 9.4; Jurkat NFkB inh: -8.4; GPR7 antagonist: 0.2; T cruzi repl: 1.0

How did COc1ccc(C(=O)N2CCN(C(=O)CC(C)C)CC2)cc1OC do in these assays?
697 NFkB inh: 17.9; HSF1 activator: 10.1; HSF1 inhib: 5.3; Jurkat NFkB inh: 3.5; GPR7 antagonist: -11.6; T cruzi repl: -5.5

What do the screens show for `Cc1cc(C)c(S(=O)(=O)N2CCCOC2CNC(=O)C(=O)NCc2cccs2)c(C)c1` (stereo not drawn)?
697 NFkB inh: -26.8; HSF1 activator: 14.3; HSF1 inhib: -2.2; Jurkat NFkB inh: 9.3; GPR7 antagonist: 5.8; T cruzi repl: -7.3

Results for Cc1ccccc1CN1CCN(C(=O)c2ccc(F)cc2)CC1 ?
697 NFkB inh: -19.7; HSF1 activator: -70.3; HSF1 inhib: -62.8*; Jurkat NFkB inh: -14.5; GPR7 antagonist: -3.0; T cruzi repl: 5.9

What do the screens show for `CCOC(=O)c1c(NC(C)=O)sc2c(OCCN(CC)CC)c(Br)ccc12`?
697 NFkB inh: -13.8; HSF1 activator: 31.3; HSF1 inhib: 9.8; Jurkat NFkB inh: -14.1; GPR7 antagonist: -24.1; T cruzi repl: 58.0*

What do the screens show for `CCCCn1c(N)c(N(CC(C)C)C(=O)C2CCN(S(=O)(=O)c3ccc(F)cc3)CC2)c(=O)[nH]c1=O`?
697 NFkB inh: 19.7; HSF1 activator: 36.8; HSF1 inhib: -0.2; Jurkat NFkB inh: 8.7; GPR7 antagonist: -6.4; T cruzi repl: -19.5

What do the screens show for `C=CCc1ccc(OCc2ccc(C(=O)OC)o2)c(OC)c1`?
697 NFkB inh: -102.9; HSF1 activator: 59.0*; HSF1 inhib: 39.5; Jurkat NFkB inh: -41.8; GPR7 antagonist: 3.6; T cruzi repl: -16.5

Results for NC(=O)CSc1nc(N)c2c3c(sc2n1)CCCCC3 ?
697 NFkB inh: -6.2; HSF1 activator: 7.7; HSF1 inhib: 5.1; Jurkat NFkB inh: -10.1; GPR7 antagonist: 4.5; T cruzi repl: -7.7
